{"data": "Results gathered from unrelated publications", "OPRK1": "Kappa-type opioid receptor (OPRK1, Cavia porcellus, UniProt P41144)", "note": "Each line is one published result; the experiments were not run side by side."}
{"SMILES": "CCc1cccc(C)c1C[C@H](NC(=O)[C@@H](CCCNC(=N)N)NC(=O)[C@@H](N)Cc1c(C)cc(O)cc1C)C(=O)N[C@@H](CCCCN)C(N)=O", "target": "OPRK1", "assay": "ligand displacement, radioligand", "setting": "cell membranes", "measurement": "Ki", "value": "0.961 nM"}
{"SMILES": "Cc1nccc2c1[nH]c1ccccc12", "target": "Amine oxidase [flavin-containing] A (MAOA, Homo sapiens, UniProt P21397)", "assay": "enzyme activity, inhibitor", "measurement": "Ki", "value": "580 nM"}
{"SMILES": "C[C@@H](NC(=O)[C@@H](N)Cc1ccc(O)cc1)C(=O)NCC(=O)N[C@@H](Cc1ccccc1)C(=O)N(C)CCC[C@@]1(c2ccc(F)cc2)OCc2cc(C#N)ccc21", "target": "Alpha-1A adrenergic receptor (ADRA1A, Homo sapiens, UniProt P35348)", "assay": "ligand displacement, radioligand", "measurement": "Ki", "value": "6800 nM"}
{"SMILES": "Cc1cc(C)c(C[C@H](NC(=O)[C@@H](CCCNC(=N)N)NC(=O)[C@@H](N)Cc2c(C)cc(O)cc2C)C(=O)N[C@@H](CCCCN)C(N)=O)c(C)c1", "target": "OPRK1", "assay": "ligand displacement, radioligand", "setting": "cell membranes", "measurement": "Ki", "value": "48 nM"}
{"SMILES": "CSCC[C@H](NC(=O)[C@H](Cc1c[nH]c2ccccc12)NC(=O)[C@@H](N)CO)C(=O)N[C@H](C(=O)N[C@H](C(=O)N1CCC[C@H]1C(=O)N[C@@H](Cc1c[nH]c2ccccc12)C(=O)NCC(=O)N[C@@H](Cc1ccccc1)C(=O)N[C@@H](Cc1c[nH]cn1)C(=O)N[C@@H](CC(C)C)C(=O)N1CCC[C@H]1C(=O)O)[C@@H](C)O)[C@@H](C)O", "target": "Chaperonin GroEL (groEL, Escherichia coli, UniProt P0A6F5)", "assay": "binding, ITC", "measurement": "Kd", "value": "1400 nM"}
{"SMILES": "Cc1cc(O)cc(C)c1C[C@H](C)C(=O)N[C@@H]1CCCCC[C@@H](C(N)=O)NC(=O)[C@H](Cc2ccccc2)NC(=O)[C@H](Cc2ccccc2)NC1=O", "target": "OPRK1", "assay": "ligand displacement, radioligand", "setting": "cell membranes", "measurement": "Ki", "value": "302 nM"}
{"SMILES": "Cc1cc(O)cc(C)c1C[C@H](N)C(=O)N[C@H](C)C(=O)N[C@@H](Cc1ccccc1)C(=O)N[C@@H](CCCN)C(N)=O", "target": "OPRK1", "assay": "ligand displacement, radioligand", "setting": "cell membranes", "measurement": "Ki", "value": "32 nM"}
{"SMILES": "CC[C@H](C)[C@H](NC(=O)[C@H](CC(=O)O)NC(=O)[C@H](CC(N)=O)NC(=O)[C@@H](NC(=O)[C@H](Cc1ccccc1)NC(=O)[C@H](CO)NC(=O)CNC(=O)[C@H](CC(=O)O)NC(=O)[C@H](C)NC(=O)[C@@H](N)Cc1c[nH]cn1)[C@@H](C)O)C(=O)N[C@@H](CC(N)=O)C(=O)N[C@@H](CCCCN)C(=O)N[C@H](C(=O)N[C@@H](CC(C)C)C(=O)N[C@@H](CC(=O)O)C(=O)N[C@H](C(=O)N[C@H](C(=O)N[C@@H](C)C(=O)N[C@@H](C)C(=O)N[C@@H](CCC(N)=O)C(=O)N[C@@H](CCC(=O)O)C(=O)N[C@@H](Cc1ccccc1)C(=O)N[C@@H](CC(C)C)C(=O)N[C@@H](CC(=O)O)C(=O)N[C@@H](Cc1c[nH]c2ccccc12)C(=O)N[C@H](C(=O)N[C@H](C(=O)N[C@@H](CC(N)=O)C(=O)N[C@H](C(=O)N[C@@H](CCC(N)=O)C(=O)N[C@H](C(=O)N[C@H](C(=O)N[C@@H](CCC(=O)O)C(=O)O)[C@@H](C)O)C(C)C)[C@@H](C)O)[C@@H](C)CC)C(C)C)[C@@H](C)CC)[C@@H](C)CC)C(C)C", "target": "Glucagon-like peptide 2 receptor (GLP2R, Homo sapiens, UniProt O95838)", "assay": "reporter gene, agonist, luciferase", "measurement": "EC50", "value": "> 1000 nM"}
{"SMILES": "N=C(N)NCCC[C@@H]1NC(=O)[C@H](Cc2ccc(O)cc2)NC(=O)[C@@H](CCCCN)NC(=O)[C@@H](Cc2ccccc2)NC1=O", "target": "OPRK1", "assay": "ligand displacement, radioligand", "setting": "cell membranes", "measurement": "Ki", "value": "4850 nM"}
